One block for each compound: values may come before it. Calls of active or inactive are those of the source. No cut-off for these calls is given here.
Key:
[1] = Metabolic stability in mouse liver microsomes at 1 uM after 5 to 30 mins; type: ADME, Microsome
HepG2 = assay: Cytotoxicity against human HepG2 cells after 72 hrs; type: cell-based; conditions: hepg2, 72 h
[2] = Selectivity ratio of IC50 for human cathepsin D to IC50 for Plasmodium falciparum plasmepsin-2
[3] = biological target: Plasmepsin V (Plasmodium falciparum (isolate 3D7)) (UniProt Q8I6Z5); assay: (§1) Inhibition of Plasmodium falciparum […] plasmepsin-5 using DABCYL-GNKRTLAQKQG-EDANS as substrate measured every 15 mins of 75 mins by fluorescence assay
Liver microsome [4] = assay: Metabolic stability in rat liver microsomes at 1 uM after 5 to 30 mins; type: ADME
Cytochrome P450 1A2 = biological target: T1, Cytochrome P450 1A2 (Homo sapiens, UniProt P05177); assay: Inhibition of human recombinant CYP1A2 after 30 mins; type: ADME; conditions: recombinant enzyme, 0.5 h
T1 sequence (P05177 whole entry): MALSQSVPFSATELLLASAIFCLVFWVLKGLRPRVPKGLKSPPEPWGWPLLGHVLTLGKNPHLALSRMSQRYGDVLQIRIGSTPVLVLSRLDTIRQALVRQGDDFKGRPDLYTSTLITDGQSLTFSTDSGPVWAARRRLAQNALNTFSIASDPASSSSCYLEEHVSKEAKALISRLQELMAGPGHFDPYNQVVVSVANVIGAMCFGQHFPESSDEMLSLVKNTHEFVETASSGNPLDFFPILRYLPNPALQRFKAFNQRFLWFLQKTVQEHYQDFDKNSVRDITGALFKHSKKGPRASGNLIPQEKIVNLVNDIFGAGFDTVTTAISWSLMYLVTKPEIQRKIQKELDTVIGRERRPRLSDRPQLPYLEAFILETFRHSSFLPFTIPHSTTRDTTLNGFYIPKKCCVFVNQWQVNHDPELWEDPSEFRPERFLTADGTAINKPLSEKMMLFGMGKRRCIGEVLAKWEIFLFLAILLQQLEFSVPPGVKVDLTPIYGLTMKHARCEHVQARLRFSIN

Liver microsome [5] = assay: Metabolic stability in human liver microsomes at 1 uM after 5 to 30 mins; type: ADME
Plasmodium chabaudi [6] = assay: Antimalarial activity against Plasmodium chabaudi ASS infected in NIH mouse assessed as inhibition of parasitemia at 100 mg/kg, po qd for 4 days; type: functional; conditions: 96 h
Method in brief: (§2)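 Mice infected with P. chabaudi were given oral doses once daily for four days, starting four hours after infection. Parasitemia was read on Day 4 postinoculation and expressed as percent inhibition of parasitemia.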

Plasmodium falciparum [7] = assay: Antimalarial activity against chloroquine-sensitive Plasmodium falciparum 3D7 infected in […] after 72 hrs by SYBR Green I-based fluorescence method; type: functional, organism-based; conditions: for IC50: 3D7, 72 h
Plasmodium falciparum [8] = assay: Antimalarial activity against chloroquine and pyrimethamine-resistant Plasmodium falciparum Dd2 infected in […] after 48 hrs by SYBR Green I-based fluorescence method; type: functional
Cytochrome P450 3A4 = Cytochrome P450 3A4 (Homo sapiens, UniProt P08684); assay: Inhibition of human recombinant CYP3A4 after 30 mins; type: ADME; conditions: recombinant enzyme, 0.5 h
[9] = Selectivity ratio of IC50 for human BACE1 to IC50 for Plasmodium falciparum plasmepsin-2
Plasmodium falciparum [10] = assay: Antimalarial activity against chloroquine-sensitive Plasmodium falciparum 3D7 infected in […] after 48 hrs by SYBR Green I-based fluorescence method; type: functional, organism-based
Plasmodium chabaudi [11] = assay: Antimalarial activity against Plasmodium chabaudi ASS infected in NIH mouse assessed as inhibition of parasitemia at 150 to 300 mg/kg, po qd for 4 days; type: functional; conditions: dose mg/kg 150-300
Cytochrome P450 2C19 = Cytochrome P450 2C19 (Homo sapiens, UniProt P33261); assay: Inhibition of human recombinant CYP2C19 after 30 mins; type: ADME; conditions: recombinant enzyme, 0.5 h
Mus musculus = assay: Toxicity in Plasmodium chabaudi ASS infected NIH mouse assessed as survival at 10 to 300 mg/kg, po qd for 4 days; type: organism-based; design: dose 10-300 mg/kg, route oral; conditions: in vivo, 96 h
Cytochrome P450 2D6 = Cytochrome P450 2D6 (Homo sapiens, UniProt P10635); assay: Inhibition of human recombinant CYP2D6 after 30 mins; type: ADME; conditions: recombinant enzyme, 0.5 h
[12] = Selectivity ratio of IC50 for human cathepsin E to IC50 for Plasmodium falciparum plasmepsin-2
Cytochrome P450 2C9 = Cytochrome P450 2C9 (Homo sapiens, UniProt P11712); assay: Inhibition of human recombinant CYP2C9 after 30 mins; type: ADME; conditions: recombinant enzyme, 0.5 h
Plasmodium chabaudi [13] = assay: Antimalarial activity against Plasmodium chabaudi ASS infected in NIH mouse assessed as inhibition of parasitemia at 4.5 mg/kg, po qd for 4 days; type: functional; conditions: 96 h; method in brief: as §2
[14] = biological target: Plasmepsin II (Plasmodium falciparum) (UniProt P46925); assay: Inhibition of Plasmodium falciparum plasmepsin-2 after 60 mins by fluorescence assay
Plasmepsin V = Plasmepsin V (Plasmodium falciparum (isolate 3D7), UniProt Q8I6Z5); assay: as §1
[15] = test system: Plasmepsin IV (Plasmodium falciparum); assay: Inhibition of Plasmodium falciparum plasmepsin-4 after 60 mins by fluorescence assay
Plasmodium chabaudi [16] = assay: Antimalarial activity against Plasmodium chabaudi ASS infected in NIH mouse assessed as inhibition of parasitemia at 110 mg/kg, po qd for 4 days; type: functional; conditions: 96 h; method in brief: as §2
[17] = Plasma concentration in Plasmodium chabaudi ASS infected NIH mouse at 110 mg/kg, po qd measured 24 hrs after post last dose on day 3; type: ADME, organism-based; design: dose 110 mg/kg, route oral
Method in brief: (§3)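 P. chabaudi-infected mice were dosed orally once daily for four days, starting four hours post-infection. Plasma compound levels were measured at 1, 6 and 24 h after the last dose on Day 3.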

[18] = Plasma concentration in Plasmodium chabaudi ASS infected NIH mouse at 110 mg/kg, po qd measured 30 mins after post last dose on day 3; type: ADME, organism-based; design: dose 110 mg/kg, route oral
Plasmodium falciparum [19] = assay: Antimalarial activity against Plasmodium falciparum; type: functional, organism-based
[20] = Plasma concentration in Plasmodium chabaudi ASS infected NIH mouse at 100 mg/kg, po qd measured 1 hr after post last dose on day 3; type: ADME, organism-based; design: dose 100 mg/kg, route oral; method in brief: as §3
[21] = Plasma concentration in Plasmodium chabaudi ASS infected NIH mouse at 100 mg/kg, po qd measured 6 hrs after post last dose on day 3; type: ADME, organism-based; design: dose 100 mg/kg, route oral; method in brief: as §3
[22] = Plasma concentration in Plasmodium chabaudi ASS infected NIH mouse at 100 mg/kg, po qd measured 24 hrs after post last dose on day 3; type: ADME, organism-based; design: dose 100 mg/kg, route oral; method in brief: as §3

Sequence of Cytochrome P450 2C9 (P11712 whole entry): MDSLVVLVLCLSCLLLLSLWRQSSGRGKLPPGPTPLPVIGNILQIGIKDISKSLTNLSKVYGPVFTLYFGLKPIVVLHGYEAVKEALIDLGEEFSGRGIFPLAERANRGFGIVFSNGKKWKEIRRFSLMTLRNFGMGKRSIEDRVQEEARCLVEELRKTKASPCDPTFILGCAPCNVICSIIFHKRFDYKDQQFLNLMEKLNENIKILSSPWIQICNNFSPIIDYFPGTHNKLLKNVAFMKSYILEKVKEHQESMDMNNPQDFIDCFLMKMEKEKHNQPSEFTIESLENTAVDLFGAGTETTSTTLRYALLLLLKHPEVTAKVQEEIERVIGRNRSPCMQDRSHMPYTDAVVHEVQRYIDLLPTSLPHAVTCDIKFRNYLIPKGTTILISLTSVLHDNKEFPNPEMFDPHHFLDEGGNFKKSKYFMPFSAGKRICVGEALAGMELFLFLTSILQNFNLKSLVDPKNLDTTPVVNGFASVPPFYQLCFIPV
Sequence of Cytochrome P450 2D6 (P10635 whole entry): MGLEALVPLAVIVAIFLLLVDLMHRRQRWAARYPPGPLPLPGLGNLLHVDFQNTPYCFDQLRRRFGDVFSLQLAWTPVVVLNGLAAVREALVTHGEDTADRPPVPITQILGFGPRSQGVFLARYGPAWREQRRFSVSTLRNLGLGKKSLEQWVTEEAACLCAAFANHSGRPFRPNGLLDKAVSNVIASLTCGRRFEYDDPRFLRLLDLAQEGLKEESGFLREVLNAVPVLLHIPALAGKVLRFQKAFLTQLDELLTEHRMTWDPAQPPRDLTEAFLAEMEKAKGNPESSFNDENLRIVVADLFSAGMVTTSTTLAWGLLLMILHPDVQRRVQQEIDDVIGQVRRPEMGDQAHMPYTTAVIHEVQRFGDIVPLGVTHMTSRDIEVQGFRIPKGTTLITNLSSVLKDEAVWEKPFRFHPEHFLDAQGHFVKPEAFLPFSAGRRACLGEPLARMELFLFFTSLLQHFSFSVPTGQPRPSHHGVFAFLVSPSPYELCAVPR
Sequence of Cytochrome P450 3A4 (P08684 whole entry): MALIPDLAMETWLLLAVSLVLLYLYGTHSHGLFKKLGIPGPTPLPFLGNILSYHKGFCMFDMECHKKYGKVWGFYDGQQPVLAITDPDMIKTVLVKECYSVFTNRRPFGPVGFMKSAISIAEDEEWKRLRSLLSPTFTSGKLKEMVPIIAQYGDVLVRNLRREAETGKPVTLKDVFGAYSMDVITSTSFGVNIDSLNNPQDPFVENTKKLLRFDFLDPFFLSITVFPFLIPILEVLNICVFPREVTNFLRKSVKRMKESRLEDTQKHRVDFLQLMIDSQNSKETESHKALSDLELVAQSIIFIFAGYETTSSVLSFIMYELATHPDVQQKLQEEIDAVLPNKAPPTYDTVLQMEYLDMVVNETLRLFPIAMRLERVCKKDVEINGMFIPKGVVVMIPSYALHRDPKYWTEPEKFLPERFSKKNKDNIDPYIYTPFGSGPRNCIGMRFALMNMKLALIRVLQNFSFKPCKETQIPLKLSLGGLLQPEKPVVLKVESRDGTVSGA
Sequence of Cytochrome P450 2C19 (P33261 whole entry): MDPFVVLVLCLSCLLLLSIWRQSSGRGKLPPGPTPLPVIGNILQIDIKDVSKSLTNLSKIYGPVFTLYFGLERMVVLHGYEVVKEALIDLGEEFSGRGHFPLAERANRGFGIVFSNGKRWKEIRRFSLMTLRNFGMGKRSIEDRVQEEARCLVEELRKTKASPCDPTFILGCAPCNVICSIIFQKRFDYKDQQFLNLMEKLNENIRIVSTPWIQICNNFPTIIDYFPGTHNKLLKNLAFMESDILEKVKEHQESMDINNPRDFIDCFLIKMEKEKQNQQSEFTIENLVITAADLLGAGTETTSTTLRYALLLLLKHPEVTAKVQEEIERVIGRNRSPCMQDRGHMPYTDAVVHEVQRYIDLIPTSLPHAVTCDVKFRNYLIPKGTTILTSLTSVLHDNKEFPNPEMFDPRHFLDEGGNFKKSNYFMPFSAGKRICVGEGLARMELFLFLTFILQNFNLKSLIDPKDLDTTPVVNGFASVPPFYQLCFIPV
Sequence of Plasmepsin II (Plasmodium falciparum) (P46925 125-453 limits assumed): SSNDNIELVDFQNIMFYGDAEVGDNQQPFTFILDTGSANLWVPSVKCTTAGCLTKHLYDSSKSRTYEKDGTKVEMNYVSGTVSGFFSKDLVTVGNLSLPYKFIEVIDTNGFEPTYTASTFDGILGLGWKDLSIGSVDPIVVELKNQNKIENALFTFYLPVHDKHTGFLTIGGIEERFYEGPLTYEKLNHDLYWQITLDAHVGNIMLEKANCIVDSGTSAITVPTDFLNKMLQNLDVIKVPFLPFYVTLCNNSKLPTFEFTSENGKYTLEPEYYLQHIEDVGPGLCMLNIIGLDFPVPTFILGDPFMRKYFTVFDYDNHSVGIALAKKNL
Sequence of Plasmepsin V (Q8I6Z5 whole entry): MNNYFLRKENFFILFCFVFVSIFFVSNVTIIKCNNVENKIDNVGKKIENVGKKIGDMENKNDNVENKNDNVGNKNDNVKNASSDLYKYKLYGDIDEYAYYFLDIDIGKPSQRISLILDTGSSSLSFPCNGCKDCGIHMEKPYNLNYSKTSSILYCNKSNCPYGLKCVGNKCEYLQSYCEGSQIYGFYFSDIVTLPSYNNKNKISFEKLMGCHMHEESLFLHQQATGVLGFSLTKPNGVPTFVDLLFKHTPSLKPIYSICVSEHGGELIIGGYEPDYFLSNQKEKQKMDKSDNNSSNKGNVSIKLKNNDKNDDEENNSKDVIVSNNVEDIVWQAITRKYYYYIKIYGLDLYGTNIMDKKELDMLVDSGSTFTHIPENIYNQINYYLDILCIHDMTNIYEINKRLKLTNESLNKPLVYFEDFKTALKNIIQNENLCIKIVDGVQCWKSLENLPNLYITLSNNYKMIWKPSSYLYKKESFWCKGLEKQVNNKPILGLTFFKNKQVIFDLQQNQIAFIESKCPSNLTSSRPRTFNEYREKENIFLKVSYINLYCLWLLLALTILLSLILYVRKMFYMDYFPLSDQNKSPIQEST
Sequence of Plasmepsin V (Plasmodium falciparum (isolate 3D7)) (Q8I6Z5 whole entry, looked up): as the sequence (Q8I6Z5 whole entry) above

SMILES: COc1ccc(C2(c3ccc(OC)cc3)NC(=N)N(C3CCCCC3)C2=O)cc1
Stability [1]: Stable | Activity (HepG2): Toxic | Ratio IC50 [2]: > 1000 | inhibition [3]: inactive | Stability (Liver microsome [4]): Stable | inhibition (INH) (Cytochrome P450 1A2): Not Active | Stability (Liver microsome [5]): Stable | inhibition in vivo at 100 mg/kg (Plasmodium chabaudi [6]): 89% | IC50 (Plasmodium falciparum [7]): 463 nM | IC50 (Plasmodium falciparum [8]; Dd2, 48 h): 480 nM | inhibition (INH) (Cytochrome P450 3A4): Active | Ratio IC50 [9]: > 1000 | inhibition (Plasmodium falciparum [10]): Active | inhibition (INH) (Plasmodium chabaudi [11]): 100% | inhibition (INH) (Cytochrome P450 2C19): Not Active | Activity (Mus musculus): Non-toxic | inhibition (INH) (Cytochrome P450 2D6): Not Active | Ratio IC50 [12]: 300 | inhibition (INH) (Cytochrome P450 2C9): Not Active

SMILES: CCN(CC)CCCC(C)Nc1ccnc2cc(Cl)ccc12 (configuration not stated) [CHLOROQUINE]
inhibition in vivo at 4.5 mg/kg (Plasmodium chabaudi [13]): 100%

SMILES: COc1ccc(C2(c3ccc(OC)cc3)NC(=S)N(C3CCCCC3)C2=O)cc1
inhibition (Plasmodium falciparum [7]): inactive | inhibition [14]: inactive

IC50 (Plasmepsin V): > 20000 nM
SMILES: Cc1cccc(C)c1OCC(=O)N[C@@H](Cc1ccccc1)[C@@H](O)C[C@H](Cc1ccccc1)NC(=O)[C@H](C(C)C)N1CCCNC1=O [LOPINAVIR]

SMILES: COc1ccc(C2(c3ccc(OC)cc3)NC(=O)N(C3CCCCC3)C2=O)cc1
inhibition (Plasmodium falciparum [7]): inactive | inhibition [15]: inactive | inhibition [14]: inactive

Ratio IC50 [2]: > 1000 | inhibition [3]: inactive | IC50 (Plasmodium falciparum [7]): 750 nM | Ratio IC50 [9]: > 1000 | Ratio IC50 [12]: 200
SMILES: N=C1NC(c2ccccc2)(c2cccc(-c3cccnc3)c2)C(=O)N1C1CCCCC1 (racemic)

SMILES: COc1ccc(C2(c3ccc(OC)cc3)NC(=N)N(C3CCOCC3)C2=O)cc1
Activity (HepG2): Toxic | inhibition in vivo at 110 mg/kg (Plasmodium chabaudi [16]): 63% | inhibition (INH) (Cytochrome P450 1A2): Not Active | IC50 (Plasmodium falciparum [7]): 459 nM | inhibition (Plasmodium falciparum [8]): Active | inhibition (INH) (Cytochrome P450 3A4): Active | inhibition (Plasmodium falciparum [10]): Active | inhibition (INH) (Cytochrome P450 2C19): Not Active | inhibition (INH) (Cytochrome P450 2D6): Not Active | concentration at 24 h [17]: 29 ng/mL | concentration at 0.5 h [18]: 4140 ng/mL | inhibition (INH) (Cytochrome P450 2C9): Not Active

IC50 (Plasmepsin V): 977 nM | IC50 (Plasmodium falciparum [7]): 2760 nM | IC50 (Plasmodium falciparum [19]): 140 nM
SMILES: CCC(CN1C(=N)NC(c2ccccc2)(c2ccccc2)C1=O)c1ccccc1 (racemic)

SMILES: COc1ccc(C2(c3ccc(OC)cc3)NC(=N)N(CC3CCOCC3)C2=O)cc1
Activity (HepG2): Toxic | concentration at 1 h [20]: 10400 ng/mL | concentration at 6 h [21]: 3030 ng/mL | inhibition (INH) (Cytochrome P450 1A2): Not Active | inhibition in vivo at 100 mg/kg (Plasmodium chabaudi [6]): 41% | concentration at 24 h [22]: 123 ng/mL | IC50 (Plasmodium falciparum [7]): 463 nM | inhibition (Plasmodium falciparum [8]): Active | inhibition (INH) (Cytochrome P450 3A4): Active | inhibition (Plasmodium falciparum [10]): Active | inhibition (INH) (Cytochrome P450 2C19): Not Active | inhibition (INH) (Cytochrome P450 2D6): Not Active | inhibition (INH) (Cytochrome P450 2C9): Not Active

SMILES: COc1ccc(C2(c3ccc(OC)cc3)NC(=N)N(CC3CCCCC3)C2=O)cc1
Activity (HepG2): Toxic | concentration at 1 h [20]: 2520 ng/mL | concentration at 6 h [21]: 2190 ng/mL | inhibition (INH) (Cytochrome P450 1A2): Not Active | inhibition in vivo at 100 mg/kg (Plasmodium chabaudi [6]): 73% | concentration at 24 h [22]: 7 ng/mL | IC50 (Plasmodium falciparum [7]): 383 nM | inhibition (Plasmodium falciparum [8]): Active | inhibition (INH) (Cytochrome P450 3A4): Active | inhibition (Plasmodium falciparum [10]): Active | inhibition (INH) (Cytochrome P450 2C19): Not Active | inhibition (INH) (Cytochrome P450 2D6): Not Active | inhibition (INH) (Cytochrome P450 2C9): Not Active
